DNMT1 block = blocks human DNA methyltransferase DNMT1; P26358; DNMT1 molecular beacon, Hinp1I cleavage, fluorescence; inhibition (reported as % activation of signal), % at 10 µM; actives 0.83% (n = 360,000); AID 588458; in the data active = inhibition above about 50%
Target sequence (P26358 504-1616 limits assumed): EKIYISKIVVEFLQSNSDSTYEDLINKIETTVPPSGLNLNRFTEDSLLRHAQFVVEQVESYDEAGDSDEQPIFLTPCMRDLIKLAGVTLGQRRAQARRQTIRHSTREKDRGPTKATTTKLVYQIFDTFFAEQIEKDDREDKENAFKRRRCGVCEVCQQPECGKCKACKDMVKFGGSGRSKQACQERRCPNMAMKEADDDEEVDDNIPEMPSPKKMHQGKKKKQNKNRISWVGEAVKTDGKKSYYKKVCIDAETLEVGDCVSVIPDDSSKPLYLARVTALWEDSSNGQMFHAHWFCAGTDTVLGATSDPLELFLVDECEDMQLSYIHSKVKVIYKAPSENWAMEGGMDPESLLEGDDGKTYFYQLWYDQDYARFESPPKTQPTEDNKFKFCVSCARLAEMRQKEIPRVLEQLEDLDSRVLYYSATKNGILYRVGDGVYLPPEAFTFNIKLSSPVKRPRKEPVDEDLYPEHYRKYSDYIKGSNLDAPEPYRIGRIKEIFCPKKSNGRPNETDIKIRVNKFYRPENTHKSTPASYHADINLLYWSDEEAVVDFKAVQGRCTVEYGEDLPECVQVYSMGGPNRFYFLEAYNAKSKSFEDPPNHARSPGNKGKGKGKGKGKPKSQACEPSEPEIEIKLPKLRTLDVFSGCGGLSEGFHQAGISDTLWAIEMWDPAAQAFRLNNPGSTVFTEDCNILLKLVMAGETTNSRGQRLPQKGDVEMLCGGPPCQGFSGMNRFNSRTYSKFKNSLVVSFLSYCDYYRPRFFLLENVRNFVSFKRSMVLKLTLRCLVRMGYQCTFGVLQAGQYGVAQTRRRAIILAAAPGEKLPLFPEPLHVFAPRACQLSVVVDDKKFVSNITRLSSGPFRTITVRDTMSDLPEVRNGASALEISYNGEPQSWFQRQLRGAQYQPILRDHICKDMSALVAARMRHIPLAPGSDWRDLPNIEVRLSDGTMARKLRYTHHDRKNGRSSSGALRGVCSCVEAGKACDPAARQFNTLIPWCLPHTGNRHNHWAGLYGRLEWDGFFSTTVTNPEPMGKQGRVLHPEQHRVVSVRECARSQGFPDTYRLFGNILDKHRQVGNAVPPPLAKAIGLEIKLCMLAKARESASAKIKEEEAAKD
Rpn11 inh = blocks the human proteasome subunit Rpn11 | actives 0.59% (n = 360,000) | inhibition, % at 20 µM | human 26S proteasome, Ub4-pepOG fluorescence polarization; 20S core pre-blocked with epoxomicin | O00487 | AID 588493;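 active = inhibition at 20 µM, scaled to each plate's controls, above about 33%, limit read from the data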
SKN-1 block = C. elegans SKN-1 inhibition. inhibition, % at 21.8 µM. C. elegans VP596 Pgst-4::GFP/RFP ratio, acrylamide-induced, 24 h. actives 0.49% (n = 360,000);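 active = interference check ratio from 0.5 to 1.5 plus GFP to RFP signal ratio inhibition reaching or exceeding a fixed threshold, cut at about 30% in these data, passing the limit was not always enough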
CSN inh = inhibitors of human CSN-mediated cullin deneddylation; Purified CSN, SCF-Nedd8-OG deneddylation, fluorescence polarization; inhibition, % at 12.5 µM; actives 0.38% (n = 360,000); Q92905;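 active = pattern-corrected inhibition above about 35%, with an unprinted fluorescence ratio check between 0.5 and 1.5, limit read from the data, passing the limit was not always enough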;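 also: 0% = enzyme with substrate and 100% = substrate without enzyme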
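assay system = purified human Csn5 enzyme expressed in HEK293T cells | amount = 0.24 nM enzyme | buffer or medium = Tris/NaCl/DTT buffer, pH 7.5 | reagent = 10 nM SCFSkp2-Nedd8OG | compound = one concentration, 12.5 µM, 0.25% DMSO | times = 90 min reaction at room temperature | signal = FP | read-out basis = % inhibition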
MT1-MMP act inh = inhibitors of human MT1-MMP activation; P50281; GFP/RFP ratio change, % at 20 µM; actives 0.061% (n = 360,000); HT1080 RFP-PRO-GFP cells, GFP/RFP ratio fluorescence, overnight; percent of plate control window, DMSO zero;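 active = GFP/RFP ratio change of at least 30% with cell ATP level not reduced by more than half and red fluorescence within 50% of control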
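system = RFP-PRO-GFP reporter HT1080 cells | dosing = 20 µM single dose, 1% DMSO | timing = overnight cell settling, then overnight compound exposure, 37 °C, 5% CO2 | read-out basis = GFP/RFP fluorescence ratio | controls = DMSO and RFP-L50D-GFP cell wells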
SUMO1 PPI mod = modulators of human SUMO1-mediated protein-protein interactions; P63165; AID 602429; inhibition, % at 20 µM; SUMO1 binding to a labelled peptide, TR-FRET, 1 h; actives 0.33% (n = 360,000); in the data active = inhibition above about 37%
Rpn11 inh conf = confirmation of human proteasome Rpn11 inhibitors; shares compounds with Rpn11 inh; purified human 26S proteasome, Ub4-pepOG fluorescence polarization; proteasome pretreated with epoxomicin; inhibition, % at 20 µM; actives 29% (n = 1,900); AID 602318
MMP-2 inh = MMP-2 (human) inhibition counter-screen; shares compounds with Rpn11 inh; recombinant MMP-2, FRET peptide cleavage fluorescence; inhibition, % at 20 µM; actives 4% (n = 1,900);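 also: human MMP-2 activated beforehand with APMA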
Thrombin FP = thrombin (bovine) inhibition counter-screen; bovine thrombin cleavage of Ub4-pepOG, fluorescence polarization; inhibition, % at 20 µM; actives 13% (n = 1,900); shares compounds with Rpn11 inh;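 active = mean inhibition at least 40% at 20 µM, or signal 3 deviations below plate average, so some actives read negative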;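 also: plate controls were thrombin with DMSO for no effect and buffer wells lacking thrombin for full effect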
* marks the source's active call; other numbers are inactive results; i = inactive; nt = not tested or not shown; + = active, no number. Rows were chosen to be rich in hits. Some 2.3% of all compounds tested hit in one or more screens of this group. Rule as the data show it, unless noted: active = inhibition above about 40%; inactive = the rest.

SMILES	DNMT1 block	Rpn11 inh	SKN-1 block	CSN inh	MT1-MMP act inh	SUMO1 PPI mod	Rpn11 inh conf	MMP-2 inh	Thrombin FP
O=C(C[C@H]1C[C@H](C(=O)N2CCCCC2)[C@@]2(CCc3ccccc3)c3[nH]c4cc(-c5ccco5)ccc4c3CCN2C1=O)NCc1ccco1	-11	78*	16	19	-21	-1	25	1	11
Cc1ccc(C(=O)CSc2cc(C)[nH]c(=O)n2)cc1	1	60*	6	10	-7	-16	49*	16	24
O=C(C[C@@H]1C[C@H]2c3cc(NC(=O)c4cccnc4)ccc3O[C@H]2[C@H](CO)O1)NCc1ccc(Oc2ccccc2)cc1	-13	-2	-10	3	-4	-4	nt	nt	nt
CCCc1nc2ccccc2n1C(CCSC)C(=O)NC(C)(C)C (stereo not drawn)	nt	nt	8	0	1	-4	nt	nt	nt
CCCCC(=O)N(C)c1c(CC)nc2c(OCc3ccccc3C)cccn12	1	-3	13	-5	-30	4	nt	nt	nt
COc1cc(/C=C/c2nc3ccccc3s2)cc(OC)c1O	-5	47*	21	8	-110	-8	4	-19	10
N#C/C(=C(/O)COC(=O)CSc1ccc2ccccc2c1)c1nc2ccccc2[nH]1	-3	43*	-3	12	-2	0	31	-48	25
O=C1C(=Cc2cn(-c3ccccc3)nc2-c2ccc(OCc3ccccc3)cc2)SC(=S)N1CCS(=O)(=O)O	-59	98*	-3	29	-1	90*	90*	29	134*
CCOC(=O)[C@]12CCCC=C1N(Cc1ccccc1)C(=O)[C@H](CC(=O)N1CCC(c3ccccc3)CC1)C2	nt	nt	12	4	4	2	nt	nt	nt
COc1ccc(CCN2C(=O)COc3ccccc3C2C(=O)Nc2ccc3c(c2)OCCO3)cc1OC (stereo not drawn)	nt	nt	-10	-1	5	-4	nt	nt	nt
O=C(CSc1nc2nc(-c3cccs3)cc(C(F)(F)F)c2c(=O)[nH]1)Nc1ccc(F)c(F)c1	1	40*	4	14	-13	13	57*	-8	0
Cn1c(N)c(C(=O)COC(=O)c2cc(C3CC3)nc3ccccc23)c(=O)n(Cc2ccccc2)c1=O	-19	41*	15	2	-13	-2	29	-15	6
Cc1nc(NC(=O)c2ccco2)sc1-c1csc(Nc2ccc(Cl)cc2)n1	-17	42*	-4	104	1	5	12	35	-5
Cc1ccc(-c2nc3ccc(C)cn3c2CC2CCCCC2)cc1	nt	nt	5	10	-9	6	nt	nt	nt
COc1cccc(CN2CCC2(C)C(=O)Nc2cnc3ccccc3c2)c1F (stereo not drawn)	-3	5	-4	4	-2	6	nt	nt	nt
O=C(Nc1nc2c(F)c(F)c(F)cc2s1)c1ccco1	-1	-4	13	-3	0	2	nt	nt	nt
COCCCn1c(SCc2nc3ccccc3c(=O)[nH]2)nc2ccccc2c1=O	-8	105*	18	1	-5	8	-13	-23	8
CSc1nsc(/C=C/Nc2ccc(F)cc2)c1C#N	-17	64*	8	16	-38	-1	28	-37	16
COc1ccc(C(=O)Nc2ccc(/C(C)=N/NC(=O)c3ccncc3)cc2)cc1	22	85*	13	6	0	-6	45*	i	-5
Cc1nc2ccccc2c2oc(C(=O)N3CCN(C4CCCCC4)CC3)cc12	5	3	1	1	nt	2	nt	nt	nt
COc1ccc(-c2coc3c(C(=O)NCc4ccc(OC)c(OC)c4)cccc23)c(C)c1	-3	6	25	-2	2	6	nt	nt	nt
O=C(N/N=C/c1ccncc1)c1ccc(NC(=O)c2ccc(Cl)cc2)cc1	1	45*	13	12	4	-1	17	-6	2
O=C(CCn1c(=S)[nH]c2cc3c(cc2c1=O)OCO3)NCCc1ccccc1Cl	13	-2	9	-6	1	-12	nt	nt	nt
CNc1cc(-c2cccc(OC)c2F)nc2ccnn12	4	-2	0	0	-3	2	nt	nt	nt
Cc1cccc(-n2c(C)cc(/C=C3/C(=N)N4C(c5ccccc5)=CSC4=NC3=O)c2C)c1	-4	57*	3	2	-69	2	-6	-37	-26
SMILES	DNMT1 block	Rpn11 inh	SKN-1 block	CSN inh	MT1-MMP act inh	SUMO1 PPI mod	Rpn11 inh conf	MMP-2 inh	Thrombin FP
Cc1ccc(Cl)cc1NC(=O)c1cnn2c1NC(c1ccco1)CC2C(F)(F)F (stereo not drawn)	-13	40*	9	17	15	4	-15	-6	-43
O=C1N/C(=C/c2cccn2-c2ccccc2)C(=O)N1Cc1ccc(F)cc1	-5	42*	10	5	8	-9	14	-25	-4
O=C(NC1CCCCC1)C(c1ccc(-c2ccccc2)cc1)n1c(=O)c(-c2ccco2)nc2ccccc21 (stereo not drawn)	nt	nt	6	20	-6	11	nt	nt	nt
O=C1c2ccccc2-c2onc3c(N4CCN(CCO)CC4)cc(N4CCN(C(=O)c5ccco5)CC4)c1c23	-19	49*	54	8	2	56*	+	-92	+
COc1cc(/C=C2\SC(c3ccc(C)cc3)=NC2=O)cc(OC)c1O	-2	47*	10	27	-4	22	41*	21	10
Cc1ccccc1NC(=O)Cn1c(=O)n(C)c2ccccc21	2	5	-7	5	3	5	nt	nt	nt
CC(=O)Oc1ccc(-c2ccc(C(=O)NCCc3ccc(S(N)(=O)=O)cc3)cc2)cc1	45	48*	6	-1	4	3	11	-16	9
O=[N+]([O-])c1ccc(/C=N/Nc2ccccn2)cc1	14	42*	7	11	nt	-16	19	-35	-3
CCCCc1nn2c(N)c(/C=C3\C=Nc4ccccc43)c(=O)nc2s1	-4	21	9	2	7	-1	nt	nt	nt
COc1cccc(CN2CCC2(C)C(=O)Nc2cccc(Oc3ccccc3)c2)c1OC (stereo not drawn)	-4	6	1	1	-11	1	nt	nt	nt
COC(=O)c1c(-c2cccnc2)csc1NC(=O)c1cc(C)on1	-13	76*	17	15	-49	17	53*	-18	32

Assay outcomes: PubChem, Sanford-Burnham Center for Chemical Genomics
